Measured values: ChEMBL document CHEMBL3580579, “Anti-inflammatory Hydrolyzable Tannins from Myricaria bracteata” (J Nat Prod, 2015)
Activity calls are given as the source filed them. The calls are words filed in the database; no cut-off is given here.

Key:
[1] = Antioxidant activity assessed as hydroxy radical-scavenging activity; assay type: physicochemical
Procedure, shortened: (§1)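 Radical scavenging of each tannin measured against DPPH and hydroxy radicals by literature methods, with BHT and Trolox as reference antioxidants.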

[2] = Antioxidant activity assessed as DPPH radical-scavenging activity incubated for 30 mins by spectrophotometry; assay type: physicochemical; procedure, shortened: as §1
[3] = system: J774; test: Increase in cell viability of mouse J774 cells at 0.01 to 10 uM by MTT assay; assay type: functional, cell-based
[4] = system: Mus musculus; test: Anti-inflammatory activity in mouse model of croton oil-induced ear edema assessed as inhibition of ear swelling at 200 mg/kg, sc; assay type: functional
[5] = system: Liver microsome; test: Antioxidant activity assessed as inhibition of Fe2+-cysteine-induced lipid peroxidation in rat liver microsomes incubated for 30 mins by thiobarbituric acid based assay; assay type: functional; conditions: 0.5 h
[6] = system: J774; test: Inhibition of IL6 production in LPS-induced mouse J774 cells at 0.01 to 10 uM; assay type: functional, cell-based
[7] = system: J774; test: Inhibition of nitric oxide production in LPS-induced mouse J774 cells at 0.01 to 10 uM incubated for 24 hrs by Griess reaction based assay; assay type: functional, cell-based
[8] = system: Mus musculus; test: Anti-inflammatory activity in mouse model of croton oil-induced ear edema assessed as inhibition of ear swelling at 50 mg/kg, sc; assay type: functional
[9] = system: J774; test: Inhibition of TNFalpha production in LPS-induced mouse J774 cells at 0.01 to 10 uM; assay type: functional, cell-based
[10] = system: Mus musculus; test: Anti-inflammatory activity in DBA/1 mouse model of collagen induced arthritis assessed as inhibition of disease progression and development at 20 mg/kg, sc measured on day 57; assay type: functional; conditions: DBA/1, sc, 1368 h
[11] = system: Mus musculus; test: Anti-inflammatory activity in mouse model of croton oil-induced ear edema assessed as inhibition of ear swelling at 100 mg/kg, sc; assay type: functional
[12] = system: Mus musculus; test: Anti-inflammatory activity in mouse model of carrageenan-induced paw edema assessed as inhibition of paw edema at 50 mg/kg, sc; assay type: functional

SMILES | IC50 [1] [µM] | IC50 [2] [µM] | Activity [3] | other results
O=C1O[C@@H]2O[C@H](CO)[C@@H](O)[C@H](OC(=O)c3cc(O)c(O)c(O)c3)[C@H]2OC(=O)c2cc(Oc3c(C(=O)O[C@H]4C(O)O[C@@H]5COC(=O)c6cc(O)c(O)c(O)c6-c6c(cc(O)c(O)c6O)C(=O)O[C@H]5[C@@H]4OC(=O)c4cc(O)c(O)c(O)c4)cc(O)c(O)c3O)c(O)c(O)c2Oc2cc1cc(O)c2O (stereo partly drawn) | 15.8 | 2.4 | – | –
O=C1O[C@@H]2O[C@@H]3COC(=O)c4cc(O)c(O)c(O)c4-c4c(cc(O)c(O)c4O)C(=O)O[C@H]3[C@H](OC(=O)c3cc(O)c(O)c(O)c3)[C@H]2OC(=O)c2cc(Oc3c(C(=O)O[C@H]4C(O)O[C@H](CO)[C@@H](O)[C@@H]4OC(=O)c4cc(O)c(O)c(O)c4)cc(O)c(O)c3O)c(O)c(O)c2Oc2cc1cc(O)c2O (stereo partly drawn) | 36.8 | 4.73 | – | –
O=C(O[C@@H]1O[C@@H]2COC(=O)c3cc(O)c(O)c(O)c3-c3c(cc(O)c(O)c3O)C(=O)O[C@H]2[C@H](OC(=O)c2cc(O)c(O)c(O)c2)[C@H]1OC(=O)c1cc(O)c(O)c(O)c1Oc1cc2c(c(O)c1O)Oc1cc(cc(O)c1O)C(=O)O[C@@H]1O[C@@H]3COC(=O)c4cc(O)c(O)c(O)c4-c4c(cc(O)c(O)c4O)C(=O)O[C@H]3[C@H](OC(=O)c3cc(O)c(O)c(O)c3)[C@H]1OC2=O)c1cc(O)c(O)c(Oc2c(C(=O)O[C@H]3[C@H](OC(=O)c4cc(O)c(O)c(O)c4)O[C@H](CO)[C@@H](O)[C@@H]3OC(=O)c3cc(O)c(O)c(O)c3)cc(O)c(O)c2O)c1 | 47.6 | 3.06 | Active | –
O=C1O[C@@H]2O[C@@H]3COC(=O)c4cc(O)c(O)c(O)c4-c4c(cc(O)c(O)c4O)C(=O)O[C@H]3[C@H](OC(=O)c3cc(O)c(O)c(O)c3)[C@H]2OC(=O)c2cc(Oc3c(C(=O)O[C@H]4[C@H](OC(=O)c5cc(O)c(O)c(O)c5)O[C@H](CO)[C@@H](O)[C@@H]4OC(=O)c4cc(O)c(O)c(O)c4)cc(O)c(O)c3O)c(O)c(O)c2Oc2cc1cc(O)c2O | 16.3 | 4.44 | Active | –
O=C1O[C@@H]2O[C@@H]3COC(=O)c4cc(O)c(O)c(O)c4-c4c(cc(O)c(O)c4O)C(=O)O[C@H]3[C@H](OC(=O)c3cc(O)c(O)c(O)c3)[C@H]2OC(=O)c2cc(O)c(O)c(O)c2Oc2cc(cc(O)c2O)C(=O)O[C@@H]2O[C@@H]3COC(=O)c4cc(O)c(O)c(O)c4-c4c(cc(O)c(O)c4O)C(=O)O[C@H]3[C@H](OC(=O)c3cc(O)c(O)c(O)c3)[C@H]2OC(=O)c2cc(O)c(O)c(O)c2Oc2cc1cc(O)c2O | 42.9 | 4.43 | Active | –
O=C(O[C@@H]1O[C@@H]2COC(=O)c3cc(O)c(O)c(O)c3-c3c(cc(O)c(O)c3O)C(=O)O[C@H]2[C@H](OC(=O)c2cc(O)c(O)c(O)c2)[C@H]1OC(=O)c1cc(O)c(O)c(O)c1Oc1cc(C(=O)O[C@@H]2O[C@@H]3COC(=O)c4cc(O)c(O)c(O)c4-c4c(cc(O)c(O)c4O)C(=O)O[C@H]3[C@H](OC(=O)c3cc(O)c(O)c(O)c3)[C@H]2OC(=O)c2cc(O)c(O)c(O)c2Oc2cc3c(c(O)c2O)Oc2cc(cc(O)c2O)C(=O)O[C@@H]2O[C@@H]4COC(=O)c5cc(O)c(O)c(O)c5-c5c(cc(O)c(O)c5O)C(=O)O[C@H]4[C@H](OC(=O)c4cc(O)c(O)c(O)c4)[C@H]2OC3=O)cc(O)c1O)c1cc(O)c(O)c(O)c1 | 55.1 | 4.23 | Active | –
COc1cc(C(=O)O[C@@H]2[C@@H](OC(=O)c3cc(OC)c(OC)c(OC)c3Oc3cc4c(c(OC)c3OC)Oc3cc(cc(OC)c3OC)C(=O)O[C@@H]3O[C@@H]5COC(=O)c6cc(OC)c(OC)c(OC)c6-c6c(cc(OC)c(OC)c6OC)C(=O)O[C@H]5[C@H](OC(=O)c5cc(OC)c(OC)c(OC)c5)[C@H]3OC4=O)[C@H](OC)O[C@@H]3COC(=O)c4cc(OC)c(OC)c(OC)c4-c4c(cc(OC)c(OC)c4OC)C(=O)O[C@@H]23)cc(OC)c1OC | > 100 | > 100 | – | inhibition in vivo at 200 mg/kg [4]: -0.7%
COc1cc(C(=O)O[C@@H]2[C@H]3OC(=O)c4cc(Oc5c(C(=O)O[C@H]6[C@@H](OC)O[C@@H]7COC(=O)c8cc(OC)c(OC)c(OC)c8-c8c(cc(OC)c(OC)c8OC)C(=O)O[C@H]7[C@@H]6OC(=O)c6cc(OC)c(OC)c(OC)c6)cc(OC)c(OC)c5OC)c(OC)c(OC)c4Oc4cc(cc(OC)c4OC)C(=O)O[C@@H]3O[C@@H]3COC(=O)c4cc(OC)c(OC)c(OC)c4-c4c(cc(OC)c(OC)c4OC)C(=O)O[C@@H]23)cc(OC)c1OC | > 100 | > 100 | – | inhibition in vivo at 200 mg/kg [4]: 2.1%
Cc1cc(C(C)(C)C)c(O)c(C(C)(C)C)c1 [BUTYLATED HYDROXYTOLUENE] | 22.6 | 7.08 | – | –
O=C(O)c1cc(O)c(O)c(O)c1 [GALLIC ACID] | 15.7 | 7.23 | – | –
O=C(O[C@@H]1O[C@@H]2COC(=O)c3cc(O)c(O)c(O)c3-c3c(cc(O)c(O)c3O)C(=O)O[C@H]2[C@H](OC(=O)c2cc(O)c(O)c(O)c2)[C@H]1OC(=O)c1cc(O)c(O)c(O)c1-c1c(C(=O)O[C@@H]2O[C@@H]3COC(=O)c4cc(O)c(O)c(O)c4-c4c(cc(O)c(O)c4O)C(=O)O[C@H]3[C@H](OC(=O)c3cc(O)c(O)c(O)c3)[C@H]2OC(=O)c2cc(O)c(O)c(O)c2)cc(O)c(O)c1O)c1cc(O)c(O)c(O)c1 [HIRTELLIN A] | 38.5 | 4.61 | Active | IC50 [5]: 15.6 µM
O=C(O[C@@H]1O[C@@H]2COC(=O)c3cc(O)c(O)c(O)c3-c3c(cc(O)c(O)c3O)C(=O)O[C@H]2[C@H](OC(=O)c2cc(O)c(O)c(O)c2)[C@H]1OC(=O)c1cc(O)c(O)c(O)c1Oc1cc2c(c(O)c1O)Oc1cc(cc(O)c1O)C(=O)O[C@@H]1O[C@@H]3COC(=O)c4cc(O)c(O)c(O)c4-c4c(cc(O)c(O)c4O)C(=O)O[C@H]3[C@H](OC(=O)c3cc(O)c(O)c(O)c3)[C@H]1OC2=O)c1cc(O)c(O)c(O)c1 [HIRTELLIN B] | 39.7 | 4.1 | Active | IC50 [5]: 48.8 µM
O=C(O[C@@H]1O[C@@H]2COC(=O)c3cc(O)c(O)c(O)c3-c3c(cc(O)c(O)c3O)C(=O)O[C@H]2[C@H](OC(=O)c2cc(O)c(O)c(O)c2)[C@H]1OC(=O)c1cc(O)c(O)c(O)c1Oc1cc2c(c(O)c1O)Oc1cc(cc(O)c1O)C(=O)O[C@@H]1O[C@H](CO)[C@@H](O)[C@H](OC(=O)c3cc(O)c(O)c(O)c3)[C@H]1OC2=O)c1cc(O)c(O)c(O)c1 [NILOTININ D8] | 32.5 | 4.67 | Active | –
O=C1O[C@@H]2O[C@@H]3COC(=O)c4cc(O)c(O)c(O)c4-c4c(cc(O)c(O)c4O)C(=O)O[C@H]3[C@H](OC(=O)c3cc(O)c(O)c(O)c3)[C@H]2OC(=O)c2cc(Oc3c(C(=O)O)cc(O)c(O)c3O)c(O)c(O)c2Oc2cc1cc(O)c2O [NILOTININ M4] | 38 | 3.16 | – | –
O=C1O[C@@H]2O[C@@H]3COC(=O)c4cc(O)c(O)c(O)c4-c4c(cc(O)c(O)c4O)C(=O)O[C@H]3[C@H](OC(=O)c3cc(O)c(O)c(O)c3)[C@H]2OC(=O)c2cc(Oc3c(C(=O)O[C@@H]4[C@@H](OC(=O)c5cc(O)c(O)c(O)c5)[C@@H]5OC(=O)c6cc(O)c(O)c(O)c6-c6c(cc(O)c(O)c6O)C(=O)OC[C@H]5O[C@H]4O)cc(O)c(O)c3O)c(O)c(O)c2Oc2cc1cc(O)c2O [TAMARIXININ A] | 41.5 | 3.57 | Active | inhibition [6]: inactive; inhibition in vivo at 200 mg/kg [4]: 69.8%; inhibition [7]: inactive; inhibition in vivo at 50 mg/kg [8]: 34.4%; IC50 [5]: 18.4 µM; inhibition [9]: inactive; inhibition in vivo at 20 mg/kg [10]: 46%; inhibition in vivo at 100 mg/kg [11]: 39%; inhibition in vivo at 50 mg/kg [12]: 25%
Cc1c(C)c2c(c(C)c1O)CCC(C)(C(=O)O)O2 (stereo not drawn) [TROLOX] | 76.7 | 8 | – | –
